Key:
[1] = target: Polymerase acidic protein (Influenza A virus (A/Puerto Rico/8/1934(H1N1)), UniProt P03433); assay: Inhibitory concentration against cap-dependent endonuclease activity of influenza A/PR/8/34 RNP; assay type: functional
How it was run: (§1)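 Cap-dependent transcription run on a filter plate. 10 nM RNP purified from A/PR/8/34 or B/Lee/40 virus was mixed with 0.01 mg/mL AMV RNA, 50 μM GTP, 50 μM CTP, 500 μM ATP and 5 μM [radiolabeled] UTP. Buffer was 50 mM Tris-HCl pH 8 with 100 mM KCl, 5 mM MgCl₂, 10% DMSO, 5 mM DTT and 0.2 mg/mL BSA. Incubation was 90 min at 31 °C. TCA-precipitated RNA was scintillation-counted. IC50 came from dose–response curves.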

[2] = tested on: unidentified influenza virus; assay: Effective concentration against influenza virus in MDCK cells; assay type: functional, organism-based
How it was run: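 Antiviral dose–response read as protection of MDCK cells from influenza virus-induced cell death.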

[3] = target: Polymerase acidic protein (Influenza B virus (strain B/Lee/1940), UniProt Q9QLI9); assay: Inhibitory concentration against cap-dependent endonuclease activity of influenza B/Lee/40 RNP; assay type: functional; how it was run: as §1
[4] = target: Polymerase acidic protein (Influenza A virus (A/Puerto Rico/8/1934(H1N1)), UniProt P03433); assay: Inhibitory concentration against cap-dependent endonuclease activity of influenza virus RNP; assay type: functional, unidentified influenza virus
How it was run: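 Gel-based cap-dependent endonuclease assay. 1 nM influenza RNP was incubated with 0.1 nM cap-labeled 20-mer G20 RNA in 50 mM Tris-HCl pH 8 with 1 mM MgCl₂, 20 mM KCl, 1 U/μL RNase inhibitor and 0.3% Triton X-100, for 5 min at 31 °C. Cleavage products were resolved on polyacrylamide gels and quantified by phosphorimager. IC50 came from dose–response curves.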

[5] = target: Polymerase acidic protein (Influenza A virus (A/Puerto Rico/8/1934(H1N1))) (UniProt P03433); assay: Percent inhibition of cap-dependent endonuclease activity of influenza virus RNP at 100 uM; assay type: functional; details: unidentified influenza virus

Chain of Polymerase acidic protein (Q9QLI9 whole entry): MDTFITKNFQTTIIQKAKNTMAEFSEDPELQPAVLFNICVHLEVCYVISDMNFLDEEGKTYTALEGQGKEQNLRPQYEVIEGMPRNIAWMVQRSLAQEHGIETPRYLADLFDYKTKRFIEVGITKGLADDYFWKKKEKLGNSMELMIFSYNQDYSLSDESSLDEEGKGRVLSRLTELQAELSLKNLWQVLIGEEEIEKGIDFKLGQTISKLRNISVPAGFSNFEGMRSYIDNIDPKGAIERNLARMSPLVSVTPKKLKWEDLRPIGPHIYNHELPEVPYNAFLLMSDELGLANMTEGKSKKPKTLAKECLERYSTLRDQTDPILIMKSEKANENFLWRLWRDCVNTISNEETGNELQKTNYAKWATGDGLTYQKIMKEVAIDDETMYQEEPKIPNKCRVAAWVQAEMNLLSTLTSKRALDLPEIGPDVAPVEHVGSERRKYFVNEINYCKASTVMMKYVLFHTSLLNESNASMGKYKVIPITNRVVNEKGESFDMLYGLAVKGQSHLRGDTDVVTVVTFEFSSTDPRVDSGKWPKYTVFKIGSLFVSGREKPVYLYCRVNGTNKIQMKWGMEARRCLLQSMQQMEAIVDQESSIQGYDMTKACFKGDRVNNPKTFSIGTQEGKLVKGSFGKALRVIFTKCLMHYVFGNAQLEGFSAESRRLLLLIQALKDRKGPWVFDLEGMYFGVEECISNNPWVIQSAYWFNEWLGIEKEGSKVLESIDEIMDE

Row | SMILES | IC50 [1] | IC50 [4] | other results
1 | O=C(Nc1ccc2c(C(=O)c3ccccc3)c(O)n(O)c2c1)c1ccccc1 | 10 µM | – | EC50 [2]: > 90 µM; IC50 [3]: 56 µM
2 | CCc1cc(OC)c(OC)c(C(=O)NC[C@@H]2CCCN2CC)c1OC | 32 µM | – | –
3 | COCON1C(=O)C(CC(C)C)=N/C(=C\C(C)C)C1=O | – | > 355 µM | –
4 | CCC(=O)c1c(O)n(O)c2cc(NC(=O)Nc3ccccc3)ccc12 | 40 µM | – | –
5 | CCC(=O)c1c(O)n(O)c2cc(NC(=O)Nc3ccc(Cl)cc3)ccc12 | 38 µM | – | –
6 | O=C1Cc2ccccc2CN1O | – | 100 µM | inhibition [5]: 25%
7 | NN1C(=O)Cc2ccccc2C1=O | – | 800 µM | –
8 | CCC(=O)c1c(O)n(O)c2cc(NC(=O)c3cccs3)ccc12 | 35 µM | – | –
9 | CC(=O)c1c(O)n(O)c2cc(NC(=O)c3cccs3)ccc12 | 40 µM | – | –
10 | O=C(O)C(=O)/C=C(\O)c1ccc(C2CCCCC2)cc1 | – | 5 µM | –
11 | CCC(=O)c1c(O)n(O)c2cc(NC(=O)Nc3cccc(C(=O)O)c3)ccc12 | 10 µM | – | –
12 | O=C(Nc1cccc(C(=O)O)c1)Nc1ccc2c(C(=O)c3ccccc3)c(O)n(O)c2c1 | 3 µM | – | EC50 [2]: > 100 µM; IC50 [3]: 6 µM
13 | CC(=O)c1c(O)n(O)c2cc(NC(=O)/C=C/c3ccccc3Cl)ccc12 | 26 µM | – | –
14 | CCC(=O)c1c(O)n(O)c2cc(NC(=O)c3ccc(Cl)cc3Cl)ccc12 | 45 µM | – | –
15 | CC(C)/C=C1\N=C(CC(C)C)C(=O)N(O)C1=O | – | 5.5 µM | –
16 | CC(=O)c1c(O)n(O)c2cc(NC(=O)c3ccc4ccccc4c3)ccc12 | 9 µM | – | EC50 [2]: 21 µM; IC50 [3]: 18 µM
17 | O=c1[nH]c2nccnc2c(=O)n1O | – | 95 µM | –
18 | O=C1c2ccccc2C(=O)N1O | – | > 500 µM | –
19 | O=C1CCc2ccccc2C(=O)N1O | – | > 1000 µM | –
20 | CC(=O)c1c(O)n(O)c2cc(NC(=O)c3cnc4ccccc4n3)ccc12 | 11 µM | – | –

Row | SMILES | IC50 [1] | IC50 [4] | other results
21 | O=C(c1ccccc1)c1c(O)n(O)c2cc(NS(=O)(=O)c3cccs3)ccc12 | 48 µM | – | –
22 | O=c1c2nccnc2ncn1O | – | > 500 µM | –
23 | O=C(Nc1ccccc1)Nc1ccc2c(C(=O)c3ccccc3)c(O)n(O)c2c1 | 29 µM | – | –
24 | Cc1cc(C(=O)Nc2ccc3c(C(=O)c4ccccc4)c(O)n(O)c3c2)no1 | 9.5 µM | – | EC50 [2]: > 100 µM
25 | CC(=O)c1c(O)n(O)c2cc(NC(=O)Nc3cccc(C(=O)O)c3)ccc12 | 14 µM | – | –
26 | O=C(Nc1ccc2c(C(=O)c3ccccc3)c(O)n(O)c2c1)c1cnc2ccccc2n1 | 17 µM | – | –
27 | O=C(NO)c1ccccc1 [BENZOHYDROXAMATE] | – | > 500 µM | –
28 | O=C(Nc1ccc2c(C(=O)c3ccccc3)c(O)n(O)c2c1)c1ccc(Cl)cc1Cl | 38 µM | – | –
29 | O=C1Cc2ccccc2CC(=O)N1O | – | > 1000 µM | –
30 | CON1C(=O)Cc2ccccc2C1=O | – | 710 µM | –
31 | CC(C)CC1=N/C(=C\c2ccc(F)cc2)C(=O)NC1=O | – | > 365 µM | –
32 | CCC(=O)c1c(O)n(O)c2cc(NC(=O)c3cnc4ccccc4n3)ccc12 | 10 µM | – | –
33 | CCC(=O)c1c(O)n(O)c2cc(NC(=O)Nc3ccccc3Cl)ccc12 | 50 µM | – | –
34 | O=C(Nc1ccc2c(C(=O)c3ccccc3)c(O)n(O)c2c1)c1cccs1 | 20 µM | – | –
35 | O=C(/C=C/c1ccccc1Cl)Nc1ccc2c(C(=O)c3ccccc3)c(O)n(O)c2c1 | 9.5 µM | – | EC50 [2]: > 30 µM; IC50 [3]: 26 µM
36 | CCC(=O)c1c(O)n(O)c2cc(NC(=O)/C=C/c3ccccc3Cl)ccc12 | 8 µM | – | –
37 | O=C(Nc1ccc2c(C(=O)c3ccccc3)c(O)n(O)c2c1)NC1CCCCC1 | 50 µM | – | –
38 | O=C(Nc1ccc2c(C(=O)c3ccccc3)c(O)n(O)c2c1)c1ccc2ccccc2c1 | 8 µM | – | EC50 [2]: > 40 µM; IC50 [3]: 29 µM
39 | O=C(c1ccccc1)c1c(O)n(O)c2cc(NC(=O)C3CCCCC3)ccc12 | 18 µM | – | –
